# Among all 2,500 compounds or so, about 1,200 (48%) were called active.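 How the source made its calls: active means mean activation above the low control average plus 3 SD, as set in the primary screen (cut at about 12% in these data); inactive means the rest.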 So high a share suggests a set chosen from earlier hits. Some of the results follow.
# Biological target: Troponin I, cardiac muscle (Homo sapiens) + Troponin T, cardiac muscle (Homo sapiens) + Troponin C, slow skeletal and cardiac muscles (Homo sapiens) (UniProt P19429+P45379+P63316)
# Experiment: cardiac RTF calcium sensitivity activators, confirmation, biochemical, IANBD-TnC fluorescence, triplicate (AID 504383);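 further: 0% = DMSO at 0.472 mM calcium and 100% = DMSO at 2.9 mM calcium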
# Conditions: IANBD-labeled cardiac RTF, Ca2+ sensitivity fluorescence; at 7.2 µM; hits give high values; scaled from EC20 to saturating calcium; tested at EC20 calcium, 0.472 mM
# Outline: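 Material: labelled regulated thin filaments; Reagent: 0.472 mM calcium; Incubation: 15 min compound incubation with filaments at 25 °C; Detection: filament fluorescence intensity; Evaluation: fluorescence increase normalised to calcium controls; Benchmarks: low control EC20 calcium, high control EC100 calcium.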
row,Structure (SMILES),activation
1,CCCN1C=CC(=CC=C(C#N)C#N)C=C1,28% (active)
2,CC(C)c1ccc(C2c3[nH]c4ccccc4c3C[C@H]3C(=O)N(c4ccccc4C(=O)N4CCC(C(=O)O)CC4)C(=O)N23)cc1 (some centres undefined),12% (active)
3,CCOC(=O)c1c(NC(=S)N2CCN(C)CC2)sc2c1CCN(C(=O)OCC)C2,7.96% (inactive)
4,CCCN1CCc2c(sc(NC(=S)NC(=O)c3ccccc3)c2C#N)C1,270% (active)
5,COC(=O)c1ccc(CSc2nnc(NCc3ccccc3)s2)o1,17.8% (active)
6,C=CCN1C(=O)c2ccccc2NC1c1cc(Br)cs1 (centres undefined),53.6% (active)
7,COc1ccc(C(=O)c2sc3nc(C)cc(-c4cccs4)c3c2N)cc1OC,4.99% (inactive)
8,CC(=O)NC(CCS(C)(=O)=O)C(=O)Nc1cc(C)on1 (centres undefined),15.8% (active)
9,CCN(CC)CCN1C(=O)c2cccc3cc(N)cc(c23)C1=O,128% (active)
10,Cc1ccc(NC(=O)c2cc(S(=O)(=O)N3CCCCC3)ccc2N2CCOCC2)cc1S(=O)(=O)N(C)C,7.6% (inactive)
11,Cc1cc(C)n(-c2nc3ccccc3nc2Nc2ccc3[nH]c(=O)[nH]c3c2)n1,15.9% (active)
12,O=C(N1CCOCC1)N1CCC(n2nnc3ccccc32)CC1,5.64% (inactive)
13,COc1ccc(Nc2cc(C)nc3ccc(OC)cc23)cc1,4.34% (inactive)
14,O=C(c1ccco1)N1CCN(c2ncnc3c(-c4ccc(Cl)cc4)nsc23)CC1,112% (active)
15,CCOC(=O)c1c(C)[nH]c(C2=NNC(=NC(C)COC)SC2)c1C (centres undefined),81% (active)
16,O=[n+]1c2c(n([O-])c3cc(F)c(N4CCCC4)cc31)CCCC2,259% (active)
17,O=C(O)CN1C(=O)c2cccc3c(Br)ccc1c23,89% (active)
18,CN1CCN(/N=C/c2ccc(OCc3ccccc3)cc2)CC1,309% (active)
19,O=C(NCc1ccccc1)C1(c2cccc(F)c2)CCCC1,6.54% (inactive)
20,COC(=O)c1c(=O)n(O)c2ccc(OC)cc2[n+]1[O-],16.1% (active)
21,O=C1OCC/C1=C\c1ccccc1O,3.58% (inactive)
22,O=C1S/C(=C/c2ccc(N3CCOCC3)o2)C(=O)N1Cc1c(F)cccc1Cl,17.9% (active)
23,CCOC(=O)C1=C(C)NC(C)=C(C(=O)OCC)C1c1ccco1,8.22% (inactive)
24,O=C1c2ccccc2C(=O)N1c1ccc(Cc2ccncc2)cc1,18.1% (active)

row,Structure (SMILES),activation
1,COc1ccc(-c2ccc(C3C(C#N)=C(N)Oc4n[nH]c(C)c43)o2)cc1 (centres undefined),53.6% (active)
2,CCOC(=O)C1(CCc2ccccc2)CCN(C(=O)c2occc2C)CC1,9.68% (inactive)
3,COCCCN(C(=O)c1cccnc1SC)c1c(N)n(Cc2ccccc2)c(=O)[nH]c1=O,48.1% (active)
4,CC(=O)Nc1cccc(NC(=O)CSc2nnc(Cc3cccn3C)n2CCc2ccccc2)c1,2.51% (inactive)
5,CCN1C(=O)/C(=C/C=C2\N(CC)c3cc(S(=O)(=O)N(C)C)ccc3N2c2ccccc2)SC1=S,10.6% (inactive)
6,CCc1ccc(/C=N/n2c(C)cc(C)c(C#N)c2=O)cc1,7.16% (inactive)
7,Cc1cccc(NC(=O)CSc2nnc(CSc3nc(C)cc(C)n3)n2Cc2ccco2)c1,8.24% (inactive)
8,CCCN(CCC)CC(O)Cn1cc(/C=C/C(=O)c2cccs2)c2ccccc21 (centres undefined),11.6% (inactive)
9,Oc1ccccc1C=NN=Cc1c(O)ccc2ccccc12,6.43% (inactive)
10,COc1ccccc1N1CCN(C(=O)CCC(=O)O)CC1,4.12% (inactive)
11,CCCCOC(=O)Cn1c2ccc(OC)cc2c2nc3ccccc3nc21,12.9% (active)
12,C=C1C(=O)O[C@@]23[C@H]1CC[C@@H](C)[C@@H]2CC[C@@]1(C)O[C@@H]31,11.9% (active)
13,Nc1ccc2cc3[nH]c4cc(N)ccc4c3nc2c1,13.7% (active)
14,O=c1oc2c(O)cccc2cc1-c1nc2ccccc2[nH]1,8.93% (inactive)
15,O=C(COC(=O)C1(c2ccc(F)cc2)CCCC1)N1CCN(C(=O)c2ccco2)CC1,3.96% (inactive)
16,COc1ccc(N/C=C2\C(=O)CCc3c2oc2cc(Cl)c(O)c(Cl)c32)cc1,47.7% (active)
17,O=C(c1ccc(F)cc1)N1CCN=C1c1ccccc1,9.85% (inactive)
18,Cc1ccc[n+](-c2nc3ccccc3nc2[N-]S(=O)(=O)c2ccccc2)c1,55.5% (active)
19,Clc1ccc(-n2cc(-c3ccc(Br)cc3)[n+]3c2CCCCC3)cc1,0.54% (inactive)
20,CCCNC(=O)c1ccc(N2CCC3(CC2)CC(c2cccc(Br)c2)=NO3)c(NC(=O)c2cccc(C)c2)c1,9.93% (inactive)
21,Clc1ccc(-c2cn3nc4c(nc3n2)CCCC4)cc1,9.46% (inactive)
22,CCOc1ccc2nc3cc(NCc4ccc(OC)cc4)ccc3c(N)c2c1,4.24% (inactive)
23,CN(C)C(CNC(=O)c1cccc(S(=O)(=O)N(C)C)c1)c1ccccc1 (centres undefined),14.9% (active)
24,CCOC(=O)/C(C#N)=N\Nc1cc(Cl)ccc1OC,6.36% (inactive)

row,Structure (SMILES),activation
1,COC(=O)c1sc(N2C(=O)C(O)=C(C(=O)c3ccc(C)o3)C2c2ccc(F)cc2)nc1C (centres undefined),35% (active)
2,O=[N+]([O-])c1ccc(N(c2ccccc2)c2ccccc2)cc1,14.5% (active)
3,S=C(Nc1ccc(N2CCOCC2)cc1)Nc1ccc2nc(-c3ccco3)c(-c3ccco3)nc2c1,43.1% (active)
4,CN(C)c1ccc(/C=C/C(=O)c2ccc3c(c2)OCO3)cc1,11% (inactive)
5,CCN1CCN(c2c(/C=C3\SC(=S)N(Cc4ccco4)C3=O)c(C)c(C#N)c(=O)n2C)CC1,4.2% (inactive)
6,O=C(Nc1nc(-c2nc3ccccc3s2)cs1)C1COc2ccccc2O1 (centres undefined),43.4% (active)
7,Cc1cccc(N=Cc2[nH]c3ccc(Br)c(Cl)c3c2O)c1,4.45% (inactive)
8,CS(=O)(=O)N(CC(=O)NCCSCc1ccccc1)c1ccccc1,7.88% (inactive)
9,COC(=O)c1ccc(S(=O)(=O)N2CCC(O)CC2)n1C,30.3% (active)
10,CCN(CC)c1ccc(-c2sc(Nc3ccccc3)n[n+]2-c2ccc(F)cc2)cc1,18.7% (active)
11,OCC[n+]1ccc(/C=C/c2c[nH]c3ccccc23)cc1,6.81% (inactive)
12,CCOc1ccccc1-c1c2cc(O)c(=O)cc-2oc2cc(O)c(O)cc12,8.3% (inactive)
13,CCCOc1ccc(Cn2c(=O)oc3ccc(C)cc32)cc1OC,23.1% (active)
14,COc1ccccc1-c1nnc(SCC(=O)Nc2ccc3[nH]c(=O)[nH]c3c2)n1N,6.5% (inactive)
15,Cc1cccn2c(=O)c(/C=C3\SC(=S)NC3=O)c(NCCCN3CCOCC3)nc12,63.9% (active)
16,Cc1[nH]c(=S)c(C#N)c(C)c1CCC#N,8.9% (inactive)
17,O=C(Nc1ccc(N2CCN(C(=O)c3ccco3)CC2)cc1)c1ccc(F)cc1,14.9% (active)
18,CCn1c(C(C)NC(C)=O)nc2ccccc21 (centres undefined),16.6% (active)
19,CCCCCCc1cc2cc(-c3nnc(-c4ccccc4O)o3)c(=O)oc2cc1O,14.4% (active)
20,Cc1nnc(N2CCOCC2)c2nn(-c3cccc(Cl)c3)c(C)c12,4.95% (inactive)
21,Cc1ccc(CNC(=O)c2cccc3c2C(=O)c2ccc(N4CCCCC4)cc2S3(=O)=O)cc1,6.7% (inactive)
22,Cc1sc(NC(=O)CSc2nnc(C(C)C)n2C)c(C#N)c1C,80.6% (active)
23,CCN1C(=O)c2cccc3c(N)ccc(c23)C1=O,5.33% (inactive)
24,Brc1ccc2[nH]c3nc(SCCN4CCOCC4)nnc3c2c1,6.16% (inactive)

row,Structure (SMILES),activation
1,CC1C2(C)OC(=N)C(C#N)(C(C)O2)C1(C#N)C#N (centres undefined),13.7% (active)
2,N#CC1(NC(=O)CN2CCN(S(=O)(=O)c3ccccc3F)CC2)CCCC1,2.39% (inactive)
3,COc1cc(OC)c(-c2c3cc(O)c(=O)cc-3oc3cc(O)c(O)cc23)cc1OC,19.3% (active)
4,CN(Cc1ccccc1)C(=O)N1CCOCC1,12.1% (active)
5,N=C1/C(=C\c2coc3ccccc3c2=O)C(=O)N=C2SC(c3ccncc3)=NN12,22.9% (active)
6,Cc1ccc(CNC(=O)CC(C)S(=O)(=O)c2ccc3c(c2)NC(=O)CS3)o1 (centres undefined),354% (active)
7,O=C(Nc1ccc(F)cc1)OCCN1CCN(Cc2ccccc2)CCC1=O,5.99% (inactive)
8,COCCCN1C(=O)/C(=C/c2ccc(CNS(=O)(=O)c3ccccc3)o2)C(C(=O)OC)=C1C,8.19% (inactive)
9,COC(=O)c1ccc(CS(=O)(=O)c2ccc(F)cc2)o1,1.48% (inactive)
10,CCOC(=O)CCC(=O)NCc1ccc2c(c1)cc(C)n2C,11.9% (active)
11,Cc1cc2nc3c(=O)n(CCc4ccccc4)c(=O)[nH]c3nc2cc1N,17.3% (active)
12,C=CCN1C(=O)c2cccc3c(N4CCCCC4)ccc(c23)C1=O,15.9% (active)
13,COc1ccc2noc3c2c1C(=O)c1ccccc1-3,3.9% (inactive)
14,Cc1nn(C)c(NC(=O)c2ccccc2Cl)c1Cl,59.1% (active)
15,CN(C)c1ccc(/C=C2\SC(=S)N(Nc3ncc(C(F)(F)F)cc3Cl)C2=O)cc1,7.16% (inactive)
16,N#C/C(=C\c1ccc(-c2ccccc2C(=O)O)o1)c1nc2ccccc2[nH]1,14.2% (active)
17,Cc1cc([N+](=O)[O-])ccc1-c1ccc(/C=N/NC(=O)c2ccc(Br)o2)o1,7.92% (inactive)
18,Cc1ccc(CNC(=O)CCS(=O)(=O)c2cc3c(cc2C)NC(=O)CO3)cc1,3.23% (inactive)
19,O=C(O)c1cccc(-c2ccc(/C=N/Nc3ccc([N+](=O)[O-])cc3)o2)c1,12.7% (active)
20,O=S(=O)(c1ccc(NC(=S)Nc2ccccc2)cc1)N1CCOCC1,24.5% (active)
21,CCN(CC)c1ccc2c(Cl)c(Br)c(=O)oc2c1,8.56% (inactive)
22,Cc1ccc(NC(=O)COC(=O)c2csc3c2CCC(C)C3)cc1S(=O)(=O)N1CCCCC1 (centres undefined),3.56% (inactive)

# Source: PubChem BioAssay AID504383 (The Scripps Research Institute Molecular Screening Center, 2011)
